Experimental data: ChEMBL document CHEMBL4270541, “Synthesis and antimicrobial evaluation of amino sugar-based naphthoquinones and isoquinoline-5,8-diones and their halogenated compounds” (Eur J Med Chem, 2018)
In brackets after ≈: the same amount, converted by molar mass. Activity calls are given as the source filed them. The rule behind the calls is not given here.

Key:
Escherichia coli [1] = experiment: Antimicrobial activity against Escherichia coli INCQS 00033 ATCC 25922 assessed as zone of inhibition at 5 mg/ml after 18 to 24 hrs by disc diffusion method; format: functional; settings: ATCC 25922 INCQS 00033, read-out: IZ
Proteus mirabilis = experiment: Antimicrobial activity against Proteus mirabilis INCQS 00095 ATCC 15290 assessed as zone of inhibition at 5 mg/ml after 18 to 24 hrs by disc diffusion method; format: functional; settings: read-out: IZ
[2] = tested on: Staphylococcus epidermidis; experiment: Antimicrobial activity against Staphylococcus epidermidis INCQS 00016 ATCC 12228 assessed as zone of inhibition at 5 mg/ml after 18 to 24 hrs by disc diffusion method; format: functional; settings: ATCC 12228 INCQS 00016, read-out: IZ
Staphylococcus aureus [3] = experiment: Antimicrobial activity against methicillin-resistant Staphylococcus aureus BMB9393 assessed as zone of inhibition at 5 mg/ml after 18 to 24 hrs by disc diffusion method; format: functional; settings: read-out: IZ
[4] = Hemolytic activity against human erythrocytes assessed as hemolysis at 200 ug/ml after 3 hrs by spectrophotometric analysis relative to control; format: ADME, cell-based, Erythrocyte; settings: read-out: Activity
In short: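 Erythrocytes collected in citrate tubes, washed three times with PBS pH 7.4 by centrifugation and resuspended in PBS. Incubated with compounds at 200 µg/mL for 3 h at 37°C. Released hemoglobin was read in the supernatant at 545 nm against 1% Triton X-100 (complete lysis) and 1% DMSO (negative control). Below 10% hemolysis was taken as hemocompatible. Three independent experiments.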

Staphylococcus aureus [5] = experiment: Antimicrobial activity against Staphylococcus aureus INCQS 00015 ATCC 25923 assessed as zone of inhibition at 5 mg/ml after 18 to 24 hrs by disc diffusion method; format: functional; settings: read-out: IZ
Staphylococcus simulans [6] = experiment: Antimicrobial activity against Staphylococcus simulans INCQS 00254 ATCC 27851 assessed as zone of inhibition at 5 mg/ml after 18 to 24 hrs by disc diffusion method; format: functional; settings: read-out: IZ
Klebsiella pneumoniae = experiment: Antimicrobial activity against Klebsiella pneumoniae INCQS 00083 ATCC 4352 assessed as zone of inhibition at 5 mg/ml after 18 to 24 hrs by disc diffusion method; format: functional; settings: read-out: IZ
Enterococcus faecalis = experiment: Antimicrobial activity against Enterococcus faecalis INCQS 00234 ATCC 29212 assessed as zone of inhibition at 5 mg/ml after 18 to 24 hrs by disc diffusion method; format: functional; settings: ATCC 29212 INCQS 00234, read-out: IZ
Pseudomonas aeruginosa [7] = experiment: Antimicrobial activity against Pseudomonas aeruginosa INCQS 00099 ATCC 27853 assessed as zone of inhibition at 5 mg/ml after 18 to 24 hrs by disc diffusion method; format: functional; settings: read-out: IZ
Staphylococcus aureus [8] = experiment: Antimicrobial activity against methicillin-resistant Staphylococcus aureus BMB9393 at 256 ug/ml after 24 hrs by microdilution assay; format: functional, organism-based
Escherichia coli [9] = experiment: Bactericidal activity against Escherichia coli INCQS 00033 ATCC 25922 incubated for 24 hrs followed by transfer of microbial suspension to agar plates and measured after 24 hrs post transfer by resazurin dye-based colorimetric analysis; format: functional; settings: ATCC 25922 INCQS 00033, 24 h, read-out: MBC99.9
In short: (§1)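 For MBC, 10 µL from each clear MIC well was plated on agar and incubated 24 h at 37°C. MBC is the minimum concentration inhibiting 99.9% of growth. […] Triplicate.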

[10] = tested on: Staphylococcus epidermidis; experiment: Bactericidal activity against Staphylococcus epidermidis INCQS 00016 ATCC 12228 incubated for 24 hrs followed by transfer of microbial suspension to agar plates and measured after 24 hrs post transfer by resazurin dye-based colorimetric analysis; format: functional; settings: ATCC 12228 INCQS 00016, 24 h, read-out: MBC99.9; in short: as §1
Pseudomonas aeruginosa [11] = experiment: Bactericidal activity against Pseudomonas aeruginosa INCQS 00099 ATCC 27853 incubated for 24 hrs followed by transfer of microbial suspension to agar plates and measured after 24 hrs post transfer by resazurin dye-based colorimetric analysis; format: functional; settings: INCQS 00099 ATCC 27853, 24 h, read-out: MBC99.9; in short: as §1
[12] = tested on: Staphylococcus epidermidis; experiment: Antimicrobial activity against Staphylococcus epidermidis INCQS 00016 ATCC 12228 after 24 hrs by microdilution assay; format: functional; settings: ATCC 12228 INCQS 00016, 24 h
Escherichia coli [13] = experiment: Ratio of MBC99.9 to MIC for Escherichia coli INCQS 00033 ATCC 25922; format: functional, ATCC 25922 INCQS 00033
In short: (§2)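 MBC/MIC ratio from the 24 h, 37°C microdilution MIC and the agar-plating MBC (99.9% growth inhibition). A ratio ≤2 was classed as bactericidal and ≥4 as bacteriostatic.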

Staphylococcus simulans [14] = experiment: Antimicrobial activity against Staphylococcus simulans INCQS 00254 ATCC 27851 at 256 ug/ml after 24 hrs by microdilution assay; format: functional, organism-based
Staphylococcus simulans [15] = experiment: Bactericidal activity against Staphylococcus simulans INCQS 00254 ATCC 27851 at 256 ug/ml incubated for 24 hrs followed by transfer of microbial suspension to agar plates and measured after 24 hrs post transfer by resazurin dye-based colorimetric analysis; format: functional, organism-based; in short: as §1
Staphylococcus aureus [16] = experiment: Antimicrobial activity against Staphylococcus aureus INCQS 00015 ATCC 25923 at 256 ug/ml after 24 hrs by microdilution assay; format: functional, organism-based
Escherichia coli [17] = experiment: Antimicrobial activity against Escherichia coli INCQS 00033 ATCC 25922 after 24 hrs by microdilution assay; format: functional; settings: ATCC 25922 INCQS 00033, 24 h
Pseudomonas aeruginosa [18] = experiment: Antimicrobial activity against Pseudomonas aeruginosa INCQS 00099 ATCC 27853 after 24 hrs by microdilution assay; format: functional; settings: INCQS 00099 ATCC 27853, 24 h
Pseudomonas aeruginosa [19] = experiment: Ratio of MBC99.9 to MIC for Pseudomonas aeruginosa INCQS 00099 ATCC 27853; format: functional; in short: as §2
Staphylococcus aureus [20] = experiment: Bactericidal activity against Staphylococcus aureus INCQS 00015 ATCC 25923 at 256 ug/ml incubated for 24 hrs followed by transfer of microbial suspension to agar plates and measured after 24 hrs post transfer by resazurin dye-based colorimetric analysis; format: functional, organism-based; in short: as §1
[21] = tested on: Staphylococcus epidermidis; experiment: Ratio of MBC99.9 to MIC for Staphylococcus epidermidis INCQS 00016 ATCC 12228; format: functional, ATCC 12228 INCQS 00016; in short: as §2
Staphylococcus aureus [22] = experiment: Bactericidal activity against methicillin-resistant Staphylococcus aureus BMB9393 at 256 ug/ml incubated for 24 hrs followed by transfer of microbial suspension to agar plates and measured after 24 hrs post transfer by resazurin dye-based colorimetric analysis; format: functional, organism-based
In short: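 From MIC wells with no visible growth, 10 µL is transferred to agar plates and incubated 24 h at 37°C. MBC is the minimum concentration inhibiting 99.9% of growth. […] Triplicate.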

| Compound | zone of inhibition at 5000 µg/mL (Escherichia coli [1]) | zone of inhibition at 5000 µg/mL (Proteus mirabilis) | zone of inhibition at 5000 µg/mL [2] | zone of inhibition at 5000 µg/mL (Staphylococcus aureus [3]) | hemolysis at 3 h, 200 ug/ml [4] | zone of inhibition at 5000 µg/mL (Staphylococcus aureus [5]) | zone of inhibition at 5000 µg/mL (Staphylococcus simulans [6]) | zone of inhibition at 5000 µg/mL (Klebsiella pneumoniae) | zone of inhibition at 5000 µg/mL (Enterococcus faecalis) | zone of inhibition at 5000 µg/mL (Pseudomonas aeruginosa [7]) | also measured |
| --- | --- | --- | --- | --- | --- | --- | --- | --- | --- | --- | --- |
| COC(=O)c1c(C)nc(C)c2c1C(=O)C=C(NC[C@H]1O[C@@H](OC)[C@@H]3OC(C)(C)O[C@@H]31)C2=O | 0 mm | 0 mm | 0 mm | 0 mm | < 10% | 0 mm | 0 mm | 0 mm | 0 mm | 0 mm |  |
| COC(=O)c1c(C)nc(C)c2c1C(=O)C=C(N)C2=O | 0 mm | 0 mm | 0 mm | 0 mm | < 10% | 0 mm | 0 mm | 0 mm | 0 mm | 0 mm |  |
| COC(=O)c1c(C)nc(C)c2c1C(=O)C(Br)=C(NC[C@H]1O[C@@H]3OC(C)(C)O[C@@H]3[C@H]3OC(C)(C)O[C@H]31)C2=O | 0 mm | 0 mm | 0 mm | 0 mm | < 10% | 0 mm | 0 mm | 0 mm | 0 mm | 0 mm |  |
| CC1(C)O[C@H]2[C@@H](O1)[C@@H](CNC1=C(Br)C(=O)c3ccccc3C1=O)O[C@@H]1OC(C)(C)O[C@@H]12 | 0 mm | 0 mm | 0 mm | 0 mm | 10.1 to 14.4% | 0 mm | 0 mm | 0 mm | 0 mm | 0 mm |  |
| O=C(O)c1cn(C2CC2)c2cc(N3CCNCC3)c(F)cc2c1=O [CIPROFLOXACIN] | 35 mm | 28 mm |  |  |  |  |  | 27 mm |  | 36 mm |  |
| COC(=O)c1c(C)nc(C)c2c1C(=O)C(Cl)=C(NC[C@H]1O[C@@H]3OC(C)(C)O[C@@H]3[C@H]3OC(C)(C)O[C@H]31)C2=O | 0 mm | 0 mm | 0 mm | 0 mm | < 10% | 0 mm | 0 mm | 0 mm | 0 mm | 0 mm |  |
| CC1(C)O[C@H]2[C@@H](O1)[C@@H](CNC1=CC(=O)c3ccccc3C1=O)O[C@@H]1OC(C)(C)O[C@@H]12 | 0 mm | 0 mm | 0 mm | 0 mm | < 10% | 0 mm | 0 mm | 0 mm | 0 mm | 0 mm |  |
| COC(=O)c1c(C)nc(C)c2c1C(=O)C(Br)=C(N)C2=O | 30 mm | 0 mm | 22 mm | 22 mm | 10.1 to 14.4% | 23 mm | 17 mm | 0 mm | 0 mm | 28 mm | Activity (Staphylococcus aureus [8]): inactive; MBC (Escherichia coli [9]): 8 µg/mL (≈ 23.6 µM); MBC [10]: 32 µg/mL (≈ 94.4 µM); MBC (Pseudomonas aeruginosa [11]): 32 µg/mL (≈ 94.4 µM); MIC [12]: 32 µg/mL (≈ 94.4 µM); Ratio (Escherichia coli [13]): 1; Activity (Staphylococcus simulans [14]): inactive; Activity (Staphylococcus simulans [15]): inactive; Activity (Staphylococcus aureus [16]): inactive; MIC (Escherichia coli [17]): 8 µg/mL (≈ 23.6 µM); MIC (Pseudomonas aeruginosa [18]): 32 µg/mL (≈ 94.4 µM); Ratio (Pseudomonas aeruginosa [19]): 1; Activity (Staphylococcus aureus [20]): inactive; Ratio [21]: 1; Activity (Staphylococcus aureus [22]): inactive |
| CC1(C)O[C@H]2O[C@H](CNC3=CC(=O)c4ccccc4C3=O)[C@H](O)[C@H]2O1 | 0 mm | 0 mm | 0 mm | 0 mm | < 10% | 0 mm | 0 mm | 0 mm | 0 mm | 0 mm |  |
| CO[C@@H]1O[C@H](CNC2=CC(=O)c3ccccc3C2=O)[C@H]2OC(C)(C)O[C@@H]12 | 0 mm | 0 mm | 0 mm | 0 mm | < 10% | 0 mm | 0 mm | 0 mm | 0 mm | 0 mm |  |
| COC(=O)c1c(C)nc(C)c2c1C(=O)C(Cl)=C(NC[C@H]1O[C@@H](OC)[C@@H]3OC(C)(C)O[C@@H]31)C2=O | 0 mm | 0 mm | 0 mm | 0 mm | < 10% | 0 mm | 0 mm | 0 mm | 0 mm | 0 mm |  |
